# High-throughput results from PubChem.
# PolyA inh: blocks polyadenylation in yeast reporter cells | AID 1875 | 300,000 tested, 0.02% active | S. cerevisiae SKY197-pL101 polyadenylation reporter, beta-gal luminescence; efflux-impaired pdr1/pdr3 knockout yeast; score 100 = 6 SD above DMSO | activity score, % at 12 µM;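 active = lowest replicate activity score at least 50, where 100 means six control SD above control mean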;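 also: yeast exposed to compound for 9 h at 30 °C; higher score means more reporter readthrough which indicates perturbed polyadenylation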
# T cruzi inh: T. cruzi replication inhibition; T. cruzi beta-gal in NIH3T3, luminescence, 90 h; 300,000 tested, 1.4% active; inhibition, % (test concentration not listed);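 active = mean inhibition across valid replicates above about 55%, limit read from the data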;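 also: signal also drops with host cell toxicity which is not excluded here; 0% = plate median of DMSO wells and 100% = zero luminescence signal; higher percent means less beta-gal luminescence so fewer parasites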
#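 System: NIH/3T3 fibroblasts plus reporter T. cruzi. Medium: DMEM plus 2% FBS. Probe or stimulus: 5000 reporter trypomastigotes per well. Compound: single 50 nL compound addition per well in DMSO. Incubation: co-culture of at least 90 h after 3 h attachment. Detection: GalScreen β-gal luminescence, detergent lysis, 60 min. Evaluation: parasite load inhibition, %.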
# CHT PAM: allosteric activators of human choline transporter CHT; B-score at 10 µM; Q9GZV3; 310,000 tested, 0.49% active; CHT-expressing cells, membrane potential dye, choline EC20; active compounds read high; LV-AA mutant CHT in HEK293 cells;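 active = initial fluorescence not abnormally high and integrated response B-score, plate-corrected, over 3 SD above library mean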
# Target sequence (Q9GZV3 whole entry, looked up): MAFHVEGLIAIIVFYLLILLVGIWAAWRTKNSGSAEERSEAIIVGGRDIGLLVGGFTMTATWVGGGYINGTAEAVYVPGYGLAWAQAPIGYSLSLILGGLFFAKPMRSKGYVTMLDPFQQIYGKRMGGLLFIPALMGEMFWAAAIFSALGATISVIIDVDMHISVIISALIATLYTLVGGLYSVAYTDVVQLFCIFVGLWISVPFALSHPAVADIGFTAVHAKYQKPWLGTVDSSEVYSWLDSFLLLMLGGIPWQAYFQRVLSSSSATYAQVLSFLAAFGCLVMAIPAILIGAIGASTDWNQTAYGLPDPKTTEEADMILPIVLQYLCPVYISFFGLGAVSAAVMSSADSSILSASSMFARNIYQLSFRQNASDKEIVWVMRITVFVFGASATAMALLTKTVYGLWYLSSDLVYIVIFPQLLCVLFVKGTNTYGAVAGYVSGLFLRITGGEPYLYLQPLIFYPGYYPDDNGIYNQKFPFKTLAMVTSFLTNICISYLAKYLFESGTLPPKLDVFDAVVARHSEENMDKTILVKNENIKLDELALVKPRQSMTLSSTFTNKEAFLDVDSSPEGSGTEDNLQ
# CHT inh: human CHT choline transport inhibition | CHT-expressing cells, membrane potential dye, choline response; active compounds read low | Q9GZV3 | 310,000 tested, 0.86% active | AID 488975 | B-score at 10 µM;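 active = B-score over 3 SD under the library average, and starting fluorescence ratio not unusually high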;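 also: choline stimulus applied at its EC90 after an EC20 pre-addition; B-score computed on integrated fluorescence ratio after choline addition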
# An asterisk follows results filed as active; i = inactive; . = no result shown. Only some compounds are listed: those with a hit (about 2.6% of all), similar ones and a draw of the others.
SMILES,PolyA inh,T cruzi inh,CHT PAM,CHT inh
Oc1c(N=NC(=S)Nc2ccccc2F)c2ccccc2n1Cc1cccc(Cl)c1,0,57*,i,i
C=CCc1cccc(/C=N/NC(=O)CNc2ccccc2OC)c1O,3,65*,i,i
CCOC(=O)c1nc(Nc2cc(C)cc(C)c2)c2ccccc2n1,-5,56*,i,i
Cc1ccc(-n2cc(CN3CCC(O)(c4ccccn4)CC3)c(-c3ccc(F)cc3)n2)cc1,-2,55*,i,i
CCNC(=S)N/N=C/c1cccc(OCc2c(F)cccc2Cl)c1,-19,59*,i,i
CNC1=C(N(C(C)=O)c2ccc(Br)cc2)C(=O)c2ccccc2C1=O,-13,70*,i,i
Cc1cc2nc3n(c2cc1C)CCCN3,-15,67*,i,i
O=C(Nc1ccncc1)Nc1ccncc1,4,-14,10*,i
O=C(NC1CCCC1)C(c1ccc(O)cc1)N(CC1CCCO1)C(=O)C1COc2ccccc2O1 (stereo not given),2,31,i,i
Cc1ccc(S(=O)(=O)N2CCCCC2CCNC(=O)C(=O)NCC2CCCO2)cc1 (stereo not given),-8,16,i,i
CN(C)S(=O)(=O)N1CCC(Oc2cccc(C(=O)NC3CCOC3)c2)CC1 (stereo not given),2,-14,i,i
O=C(C1=C[C@H](c2csc3ccccc23)C[C@H](OCc2ccc(CO)cc2)O1)N1CCN(Cc2ccc3c(c2)OCO3)CC1,-8,62*,i,i
CSc1ncccc1C(=O)NCCc1ccc(S(N)(=O)=O)cc1,3,-1,i,i
CC1=C(C(=O)N2CCCC(N3CCN(c4ccccc4F)CC3)C2)OCCO1 (stereo not given),2,-6,i,i
O=C(Nc1cccnc1Cl)c1cc([N+](=O)[O-])ccc1Cl,-1,66*,i,i
CCOC(=O)/C(=N\Nc1ccc(OC)cc1)c1csc(Nc2ccccc2)n1,4,81*,i,i
Cn1c(NNC(=O)C(c2ccccc2)c2ccccc2)cc(=O)n(C)c1=O,5,-6,i,i
Cc1ccc(NC(=O)Cn2cc(C=O)c3ccccc32)cc1,-17,-14,i,i
Cc1cc(Nc2ccccc2)c2c([N+](=O)[O-])ccc(C)c2n1,-32,61*,i,i
O=C(NCCC1CCCCN1S(=O)(=O)c1ccccc1)C(=O)NCc1ccncc1 (stereo not given),2,-5,i,i
Nc1c(S(=O)(=O)c2cccc(Cl)c2)c2nc3ccccc3nc2n1/N=C/c1ccc(O)c(O)c1,6,62*,i,i
Cc1ccc2nc(NC(=O)C3CCN(S(=O)(=O)c4cc([N+](=O)[O-])ccc4Cl)CC3)sc2c1,1,67*,i,i
C/C(=N\NC(=O)c1ccn(C)n1)c1ccco1,12,-1,i,i
COc1ccccc1/C=C/CN1CCCC(CO)(Cc2cccc(Cl)c2)C1 (stereo not given),-10,32,i,i
NS(=O)(=O)c1ccc(NC(=S)NNC(=O)c2ccc(Br)o2)cc1,-9,12,i,i
SMILES,PolyA inh,T cruzi inh,CHT PAM,CHT inh
CCN1CCN(c2ccc(S(=O)(=O)N3CCCCC3)cc2NC(=O)CC(NC(C)=O)c2ccccc2)CC1 (stereo not given),9,-5,i,i
CCC(=O)Nc1cccc(-c2ccc(N3CCCCC3)nn2)c1,-10,5,i,i
C[C@H]1C(=O)N(C)CCN1Cc1cn(C)nc1-c1ccc(Oc2ccccc2)cc1,-4,-4,i,i
CCOC(=O)C1(Cc2ccccc2C(F)(F)F)CCN(C(C)CCn2cccn2)CC1 (stereo not given),-12,68*,i,i
O=C(C[n+]1cc(Br)cc(Br)c1)c1ccc(-c2ccccc2)cc1,-2,-5,i,i
COc1cc(OC)c(OC)cc1/C=C1\CCC/C(=C\c2cc(OC)c(OC)cc2OC)C1=O,-4,59*,.,.
Cc1cc(C)cc(NC(=O)CSc2nc3c(oc4ccccc43)c(=O)n2-c2ccccc2)c1,0,55*,i,i
O=C(NCCN1CCOCC1)c1ccc(NS(=O)(=O)c2ccccc2)cc1,-10,-15,i,i
COc1ccc(C(CNc2ncnc3sc(C)c(C)c23)N(C)C)cc1 (stereo not given),5,54,i,i
CN(CCOc1ccccc1)C(=O)c1cc([N+](=O)[O-])ccc1N1CCOCC1,-10,11,i,i
CNC(=O)CSCc1cnn(-c2ccccc2)c1-n1cccc1,-15,-13,i,i
CCN(CC(=O)NC1CC1)S(=O)(=O)c1ccccc1,5,-12,i,i
COc1ccccc1Nc1ncnc2c1c(C)c(C)n2CCCN(C)C,5,58*,i,i
Cc1cc(C(=O)Nc2nncs2)oc1C,0,-9,i,i
CCCOc1ccc(/C=N/n2nnnc2N)cc1OC,2,-9,i,i
CCN1C(=O)[C@@H]2[C@@H](c3ccc(-c4ccc(C(C)=O)cc4)c(OC)c3)N3CCC[C@@]3(C(=O)OC)[C@@H]2C1=O,.,.,i,i
O=C(C1=C[C@H](C2CCCCC2)C[C@H](OCCCCO)O1)N1CCN(Cc2ccc3c(c2)OCO3)CC1,-19,56*,i,i
CC(=O)c1cccc(NC(=O)/C=C/c2ccc([N+](=O)[O-])s2)c1,-4,56*,.,.
COc1ccc(CCN=C(N)NS(=O)(=O)c2ccc(OC)cc2)cc1,4,-12,i,i
Cc1[nH]c2ccccc2c1C(=O)COC(=O)c1ccc([N+](=O)[O-])s1,-90,74*,i,i
CCc1cccc2c(C(=O)CN3C(=O)NC(C)(c4cccc5ccccc45)C3=O)c[nH]c12 (stereo not given),-1,66*,i,i
CCC(=O)NC(=S)Nc1ccc(NC(=S)NC(=O)c2ccccc2)cc1,-7,61*,.,.
COc1cc2c(cc1OC)C(CCc1ccccc1)=NCC2,1,19,i,i
O=C(CN1CCN(S(=O)(=O)c2ccccc2)CC1)Nc1ccc(Cl)c([N+](=O)[O-])c1,-14,27,i,i
O=C(NNc1cc(Cl)cc(Cl)c1)C1CCC1,1,-1,i,i
SMILES,PolyA inh,T cruzi inh,CHT PAM,CHT inh
CC(C)c1cc(C(C)C)c(S(=O)(=O)N2c3ccccc3[C@@]3(Br)C[C@H]4C(=O)N[C@@H](Cc5ccccc5)C(=O)N4[C@@H]23)c(C(C)C)c1,-8,55*,i,i
Clc1ccc(CNCCCSc2ncccn2)cc1Cl,-4,56*,i,i
COCCNC(=O)CCC1CCN(Cc2cccc(Oc3ccccc3)c2)CC1,0,39,i,i
COc1cccc(NC(=O)CN(C)C(=O)CC2CC3CCC2C3)c1 (stereo not given),-30,1,i,i
Cn1c(=O)c(C(=O)COC(=O)c2cc(-c3ccco3)nc3ccccc23)c(N)n(CC2CC2)c1=O,-12,17,i,-5.5*
CCc1ccc(C(=O)C(C)OC(=O)c2nn(C)c(=O)c3ccccc23)cc1 (stereo not given),-14,17,i,i
COc1ccc(CCNC(=O)c2ccccc2NS(=O)(=O)c2c(F)cccc2F)cc1,-18,-14,i,i
CN1CCc2c(sc(NC(=O)c3cc4cc([N+](=O)[O-])ccc4s3)c2C(N)=O)C1,-18,69*,.,.
